ChEMBL document CHEMBL4196064, “Identification of Pyrazolo[3,4-e][1,4]thiazepin based CYP51 inhibitors as potential Chagas disease therapeutic alternative: In vitro and in vivo evaluation, binding mode prediction and SAR exploration” (Eur J Med Chem, 2018)
Values after ≈ are worked out from the molar mass of the structure shown.

What follows are compounds tested on Trypanosoma cruzi (assay: Antitrypanosomal activity against Trypanosoma cruzi Tulahuen trypomastigote forms infected in mouse L929 cells assessed as reduction in infection level at 10 to 12 uM after 96 hrs by beta-galactosidase reporter gene assay relative to control).
Assay type: functional
Parameters: scale not given: the % may be the effect or the level left
Method in brief: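 L929 cells infected 2 h with tissue culture-derived β-galactosidase-expressing Tulahuen trypomastigotes at 10:1 parasite/host cell ratio, rinsed, and held 48 h at 37℃. Single fixed concentration (10-12 µM) then applied, 96 h. Absorbance read at 570 nm; growth inhibition expressed relative to untreated cells. DMSO not above 0.6 %.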
For `C=CCOc1ccc([C@H]2S[C@@H](C)C(=O)Nc3[nH]nc(C)c32)cc1`, the Activity was 0%. For `Cc1n[nH]c2c1[C@@H](c1ccc(OCc3ccc(Cl)cc3)cc1)S[C@@H](C)C(=O)N2`, the Activity was 14.88%. With `CCCOc1ccc([C@H]2S[C@@H](C)C(=O)Nc3[nH]nc(C)c32)cc1` the Activity was 0%. `Cc1ccc(COc2ccc([C@H]3S[C@@H](C)C(=O)Nc4[nH]nc(C)c43)cc2)cc1` gave an Activity of 0%. `COc1cc([C@H]2S[C@@H](C)C(=O)Nc3[nH]nc(C)c32)ccc1OCc1ccccc1C` gave an Activity of 16.43%. In the case of `COc1cc([C@H]2S[C@@H](C)C(=O)Nc3[nH]nc(C)c32)ccc1OCc1cccc(C)c1`, the Activity is reported as 25.05%. Compound `COc1cc([C@H]2S[C@@H](C)C(=O)Nc3[nH]nc(C)c32)ccc1OCc1ccccc1Cl` has an Activity of 27.88%. `COc1cc([C@H]2S[C@@H](C)C(=O)Nc3[nH]nc(C)c32)ccc1OCc1cccc(Cl)c1` showed an Activity of 39.94%. `COc1cc([C@H]2S[C@@H](C)C(=O)Nc3[nH]nc(C)c32)ccc1OCc1ccccc1` showed an Activity of 12.02%.

The compounds below were run on Trypanosoma cruzi (assay: Trypanocidal activity against Trypanosoma cruzi Sylvio X10/7 intracellular amastigotes forms assessed as inhibition of maximum parasite growth measured every 24 hrs for 96 hrs by time-kill assay relative to control).
Assay type: functional
`CC1CS(=O)(=O)CCN1/N=C/c1ccc([N+](=O)[O-])o1` (stereo unspecified) [NIFURTIMOX] was tested, and the Imax was 103%.

What follows are compounds tested on Trypanosoma cruzi (assay: Trypanocidal activity against Trypanosoma cruzi Sylvio X10/7 intracellular amastigotes forms measured every 24 hrs for 96 hrs by time-kill assay).
Assay type: functional
`CC1CS(=O)(=O)CCN1/N=C/c1ccc([N+](=O)[O-])o1` (stereo unspecified) [NIFURTIMOX] was tested, and the MIC was 5 µM (≈ 1.44 µg/mL).
